Source: ChEMBL document CHEMBL1124663, “Design, synthesis, antineoplastic activity, and chemical properties of bis(carbamate) derivatives of 4,5-bis(hydroxymethyl)imidazole” (J Med Chem, 1989)

What was measured:
Mus musculus [1] = experiment: Toxicity day evaluation was carried out on day 5 for animal dosed with 25 mg/kg compound; 6/6; assay type: organism-based; set-up: dose 25 mg/kg; conditions: in vivo
Mus musculus [2] = experiment: Body Weight Difference (BWD) of test animals administered with 200 mg/kg compound is determined on day 5 for P388 tumor cells; assay type: functional
Procedure, shortened: (§1)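 P388 leukaemia: about 10^6 cells in ascitic fluid inoculated ip on day 0 (CD2F1 mice). Compound given ip in normal saline as a freshly prepared solution or suspension, once daily on days 1–5. Treated-minus-control body weight difference in g, taken as day 5 minus day 1 weight. Groups of six.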

Mus musculus [3] = experiment: Toxicity day evaluation was carried out on day 5 for animal dosed with 200 mg/kg compound; 5/6; assay type: organism-based; set-up: dose 200 mg/kg; conditions: in vivo
Mus musculus [4] = experiment: Ability of 25 mg/kg of compound to kill tumor cells in mice is expressed as the log of the tumor cell population at the onset of treatment minus the log of the tumor cell population at the end of treatment; assay type: functional
Mus musculus [5] = experiment: The percent of the median survival time of test mice compared to control mice is determined for mice administered with 200 mg/kg compound; assay type: functional
Mus musculus [6] = experiment: Body Weight Difference (BWD) of test animals administered with 50 mg/kg compound is determined on day 5 for P388 tumor cells; assay type: functional; procedure, shortened: as §1
Mus musculus [7] = experiment: The percent of the median survival time of test mice compared to control mice is determined for mice administered with 400 mg/kg compound; assay type: functional
Mus musculus [8] = experiment: Body Weight Difference (BWD) of test animals administered with 400 mg/kg compound is determined on day 5 for P388 tumor cells; assay type: functional; procedure, shortened: as §1
Mus musculus [9] = experiment: The percent of the median survival time of test mice compared to control mice is determined for mice administered with 100 mg/kg compound; assay type: functional
Mus musculus [10] = experiment: Body Weight Difference (BWD) of test animals administered with 25 mg/kg compound is determined on day 5 for P388 tumor cells; assay type: functional; procedure, shortened: as §1
Mus musculus [11] = experiment: Toxicity day evaluation was carried out on day 5 for animal dosed with 12.5 mg/kg compound; 6/6; assay type: organism-based; set-up: dose 12.5 mg/kg; conditions: in vivo
Mus musculus [12] = experiment: The percent of the median survival time of test mice compared to control mice is determined for mice administered with 50 mg/kg compound; assay type: functional
Mus musculus [13] = experiment: Body Weight Difference (BWD) of test animals administered with 100 mg/kg compound is determined on day 5 for P388 tumor cells; assay type: functional; procedure, shortened: as §1
Mus musculus [14] = experiment: Ability of 200 mg/kg of compound to kill tumor cells in mice is expressed as the log of the tumor cell population at the onset of treatment minus the log of the tumor cell population at the end of treatment; assay type: functional
Mus musculus [15] = experiment: Toxicity day evaluation was carried out on day 5 for animal dosed with 400 mg/kg compound; 6/6; assay type: organism-based; set-up: dose 400 mg/kg; conditions: in vivo
Mus musculus [16] = experiment: Body Weight Difference (BWD) of test animals administered with 12.5 mg/kg compound is determined on day 5 for P388 tumor cells; assay type: functional; procedure, shortened: as §1
Mus musculus [17] = experiment: Toxicity day evaluation was carried out on day 5 for animal dosed with 50 mg/kg compound; 6/6; assay type: organism-based; set-up: dose 50 mg/kg; conditions: in vivo
Mus musculus [18] = experiment: Toxicity day evaluation was carried out on day 5 for animal dosed with 100 mg/kg compound; 6/6; assay type: organism-based; set-up: dose 100 mg/kg; conditions: in vivo
Mus musculus [19] = experiment: Ability of 100 mg/kg of compound to kill tumor cells in mice is expressed as the log of the tumor cell population at the onset of treatment minus the log of the tumor cell population at the end of treatment; assay type: functional
Mus musculus [20] = experiment: Toxicity day evaluation was carried out on day 5 for animal dosed with 200 mg/kg compound; 5/5; assay type: organism-based; set-up: dose 200 mg/kg; conditions: in vivo
Mus musculus [21] = experiment: Ability of 50 mg/kg of compound to kill tumor cells in mice is expressed as the log of the tumor cell population at the onset of treatment minus the log of the tumor cell population at the end of treatment; assay type: functional
Mus musculus [22] = experiment: Toxicity day evaluation was carried out on day 5 for animal dosed with 100 mg/kg compound; 5/5; assay type: organism-based; set-up: dose 100 mg/kg; conditions: in vivo
Mus musculus [23] = experiment: Toxicity day evaluation was carried out on day 5 for animal dosed with 400 mg/kg compound; 4/5; assay type: organism-based; set-up: dose 400 mg/kg; conditions: in vivo
Mus musculus [24] = experiment: Toxicity day evaluation was carried out on day 5 for animal dosed with 50 mg/kg compound; 5/5; assay type: organism-based; set-up: dose 50 mg/kg; conditions: in vivo
Mus musculus [25] = experiment: The percent of the median survival time of test mice compared to control mice is determined for mice administered with 400 mg/kg compound.; assay type: functional
Mus musculus [26] = experiment: Ability of 25 mg/kg of compound to kill tumor cells in mice is expressed as the log of the tumor cell population at the onset of treatment minus the log of the tumor cell population at the end of treatment.; assay type: functional
Mus musculus [27] = experiment: Ability of 12.5 mg/kg of compound to kill tumor cells in mice is expressed as the log of the tumor cell population at the onset of treatment minus the log of the tumor cell population at the end of treatment.; assay type: functional
Mus musculus [28] = experiment: The percent of the median survival time of test mice compared to control mice is determined for mice administered with 50 mg/kg compound.; assay type: functional
Mus musculus [29] = experiment: Ability of 50 mg/kg of compound to kill tumor cells in mice is expressed as the log of the tumor cell population at the onset of treatment minus the log of the tumor cell population at the end of treatment.; assay type: functional
Mus musculus [30] = experiment: Toxicity day evaluation was carried out on day 5 for animal dosed with 200 mg/kg compound; 6/6; assay type: organism-based; set-up: dose 200 mg/kg; conditions: in vivo

SMILES | Survivors / animals tested (Mus musculus [1]) | BWD (Mus musculus [2]) [g] | T/C (Mus musculus [5]) [%] | BWD (Mus musculus [6]) [g] | T/C (Mus musculus [7]) [%] | BWD (Mus musculus [8]) [g] | T/C (Mus musculus [9]) [%] | BWD (Mus musculus [10]) [g] | Survivors / animals tested (Mus musculus [11]) | BWD (Mus musculus [13]) [g] | Survivors / animals tested (Mus musculus [15]) | BWD (Mus musculus [16]) [g] | Survivors / animals tested (Mus musculus [17]) | Survivors / animals tested (Mus musculus [18]) | T/C (Mus musculus [28]) [%] | Survivors / animals tested (Mus musculus [30]) | also measured
CSc1nc(COC(=O)NC(C)C)c(COC(=O)NC(C)C)n1-c1ccccc1 | 6 | -2.8 | 90 | 0.3 | 100 | -4.8 | 97 | 0.6 | 6 | -2 | 6 | -0.2 | 6 | 6 | – | – | Survivors / animals tested (Mus musculus [3]): 5; KE (Mus musculus [4]): -1.55; T/C (Mus musculus [12]): 95%; KE (Mus musculus [14]): -1.64
CNC(=O)OCc1nc(SC)n(-c2ccccc2)c1COC(=O)NC | – | -3 | – | -1.4 | – | -5.2 | – | – | – | -1.6 | – | – | – | – | – | – | KE (Mus musculus [19]): 0.17; Survivors / animals tested (Mus musculus [20]): 5; KE (Mus musculus [21]): 0.6; Survivors / animals tested (Mus musculus [22]): 5; Survivors / animals tested (Mus musculus [23]): 4; Survivors / animals tested (Mus musculus [24]): 5
CSc1nc(COC(=O)NC(C)C)c(COC(=O)NC(C)C)n1C | 6 | -1.8 | – | 0 | – | -3.4 | – | 0.4 | 6 | -1.2 | 6 | 2.6 | 6 | 6 | 130 | 6 | T/C (Mus musculus [25]): 70%; KE (Mus musculus [26]): -0.91; KE (Mus musculus [27]): -1.4; KE (Mus musculus [29]): -0.56
CC(C)NC(=O)OCc1ncn(-c2ccccc2)c1COC(=O)NC(C)C | 6 | 0.2 | 90 | 0.8 | 90 | -2.3 | 91 | -0.1 | 6 | 0.6 | 6 | -0.4 | 6 | 6 | 97 | 6 | –
